Experiment [1] relates to HT-1080. The experiment can be described thus: Induction of cIAP1 protein degradation in human HT1080 cells at 0.1 to 10 uM after 6 hrs by Western blot analysis. Type of experiment: functional, cell-based.
The test system of experiment [2] is HT-1080. The experiment in a line: Activation of proteasome in human HT1080 cells expressing FLAG-tagged cIAP1 assessed as induction of cIAP1 protein degradation at 10 uM after 6 hrs by Western blot analysis.
Experiment [3] deals with HT-1080. The experiment can be described thus: Activation of proteasome in human HT1080 cells expressing FLAG-tagged cIAP1 assessed as induction of CRABP-2 protein degradation at 10 uM after 6 hrs by Western blot analysis. For orientation: Immunoblotting shows a protein as a band on a membrane.
For experiment [4], the system named is HT-1080. The experiment can be described thus: Activation of proteasome in human HT1080 cells expressing FLAG-tagged cIAP1 assessed as induction of cIAP1 and CRABP-2 protein degradation at 0.1 to 10 uM after 6 hrs by Western blot analysis.
For experiment [5], the system named is IMR-32. The experiment in a line: Activation of proteasome in human IMR32 cells assessed as induction of cIAP1 and CRABP-2 protein degradation at 3 to 30 uM after 24 hrs by Western blot analysis.
In experiment [6] the test system is IMR-32. The experiment can be described thus: Antiproliferative activity against human IMR32 cells assessed as reduction of cell number at 30 uM after 24 to 72 hrs. Format: functional, cell-based.
Experiment [7] deals with IMR-32. The experiment in a line: Induction of apoptosis in human IMR32 cells assessed as activation of caspase 3/7 after 24 hrs relative to control. Format: functional. The procedure, abridged: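 IMR-32 cells exposed to compounds for 24 h; caspase 3/7 activity expressed as fold increase over untreated control; values are means of triplicate determinations.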
Experiment [8] has as its system HT-1080. The experiment in a line: Activation of proteasome in human HT1080 cells expressing FLAG-tagged cIAP1 assessed as induction of cIAP1 and CRABP-2 protein degradation after 6 hrs by Western blot analysis.
Experiment [9] addresses T1, Retinoic acid receptor alpha (Homo sapiens) (UniProt P10276).
T1 sequence (whole entry): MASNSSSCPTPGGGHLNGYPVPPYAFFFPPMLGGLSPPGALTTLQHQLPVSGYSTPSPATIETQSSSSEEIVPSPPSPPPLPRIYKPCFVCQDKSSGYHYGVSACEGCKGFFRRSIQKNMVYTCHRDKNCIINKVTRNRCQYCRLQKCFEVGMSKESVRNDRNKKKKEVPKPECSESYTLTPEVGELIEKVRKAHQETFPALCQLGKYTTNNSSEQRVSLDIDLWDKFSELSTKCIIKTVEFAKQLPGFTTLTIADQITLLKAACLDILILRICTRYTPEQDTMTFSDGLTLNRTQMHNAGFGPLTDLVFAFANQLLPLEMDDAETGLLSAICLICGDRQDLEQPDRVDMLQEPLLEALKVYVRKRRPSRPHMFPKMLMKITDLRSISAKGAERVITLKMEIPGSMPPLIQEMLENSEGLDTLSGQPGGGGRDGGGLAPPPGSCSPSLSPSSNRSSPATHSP
The experiment in a line: Induction of RARalpha degradation.

The subject of experiment [10] is HT-1080. The experiment in a line: Activation of proteasome in human HT1080 cells expressing FLAG-tagged cIAP1 assessed as induction of cIAP1 and CRABP-2 protein degradation at 10 uM after 6 hrs by Western blot analysis in presence of proteasome inhibitor MG132. An outline of the steps:
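Compound exposure 6 h; proteasome inhibitor MG132 (10) added to the culture 30 min before compound; cIAP1 and CRABP-II levels then read by Western blot.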

The source made the active and inactive calls. The calls are words filed in the database; no cut-off is given here. Square brackets hold non-standard residues; d marks the D form. Peptide text beside a SMILES is read from it. Dip = N[C@H](C(=O)O)C(c1ccccc1)c1ccccc1; Chg = N[C@H](C(=O)O)C1CCCCC1; NMeA = CN[C@@H](C)C(=O)O

For the compound `COC(=O)[C@H](CC(C)C)NC(=O)[C@@H](O)[C@H](N)Cc1ccccc1`, the result with HT-1080 [1] was Active.
As to `CC1=C(/C=C/C(C)=C/C=C/C(C)=C/C(=O)O)C(C)(C)CCC1`, the outcome in the experiment with HT-1080 [2] and in the experiment with HT-1080 [3] was inactive.
For `CC1=C(/C=C/C(C)=C/C=C/C(C)=C/C(=O)O)C(C)(C)CC/C1=N\OCC(=O)NCCOCCOCCOC(=O)[C@H](CC(C)C)NC(=O)[C@@H](O)[C@H](N)Cc1ccccc1`, the outcome with HT-1080 [4], in the experiment with IMR-32 [5] and in the experiment with IMR-32 [6] was Active. Also, in the experiment on IMR-32 [7], the “fold change (FC)” value worked out at 3.61.
On to `CN[C@@H](C)C(=O)N[C@H](C(=O)N1CCC[C@H]1C(=O)N[C@H](C(=O)OC)C(c1ccccc1)c1ccccc1)C1CCCCC1` (H-[NMeA][Chg]P[Dip]-OMe), for which the result in the experiment with HT-1080 [1] and in the experiment on HT-1080 [2] was Active. For the same compound, the result in the experiment with HT-1080 [3] was inactive.
On to `CC1=C(/C=C/C(C)=C/C=C/C(C)=C/C(=O)O)C(C)(C)CC/C1=N\OCC(=O)NCCOCCOCCNC(=O)[C@H](CC(C)C)NC(=O)[C@@H](O)[C@H](N)Cc1ccccc1`, for which the outcome in the experiment with IMR-32 [5] was Active. Also, the “fold change (FC)” value in the experiment with IMR-32 [7] was determined as 1.84.
For `CN[C@@H](C)C(=O)N[C@H](C(=O)N1CCC[C@H]1C(=O)N[C@H](C(=O)NCCOCCOCCNC(=O)CO/N=C1\CCC(C)(C)C(/C=C/C(C)=C/C=C/C(C)=C/C(=O)O)=C1C)C(c1ccccc1)c1ccccc1)C1CCCCC1`, in the experiment with HT-1080 [8], the Activity result is “Dose-dependent effect”. Besides, the result (in experiment [9]; in the experiment with HT-1080 [10]) was inactive. Further, the outcome with HT-1080 [2], in the experiment on IMR-32 [5] and in the experiment with IMR-32 [6] was Active. In addition, in the experiment on IMR-32 [7], the “fold change (FC)” value was 4.44.

The values are drawn from ChEMBL document CHEMBL2046415, “Double protein knockdown of cIAP1 and CRABP-II using a hybrid molecule consisting of ATRA and IAPs antagonist” (2012).
